# Compound activity: PubChem BioAssay, Broad Institute
# An excerpt weighted towards active compounds, which were near 1.3% of everything screened.
# INS-1E GSIS act: GLuc luminescence reporter in INS-1E cells, primary screen for activators of glucose-dependent secretion of insulin | INS-1E GLuc reporter insulin secretion, 2-3 h | activation, % at 16.6 µM | 370,000 tested, 0.61% active;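 active = lowest replicate activation of at least 40%, so every replicate reaches that level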;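 also: 0% = median of neutral control wells and 100% = median of IBMX positive control wells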
# S100A4 inh HTS: blocks human S100A4 binding to myosin IIA peptide; S100A4/TAMRA-MyoIIA peptide fluorescence polarization; inhibition, % at 10.7 µM; 360,000 tested, 0.14% active; AID 652163;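 active = mean inhibition of at least 70% across replicates, with every replicate also reaching that level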
# Target sequence (P26447 whole entry, looked up): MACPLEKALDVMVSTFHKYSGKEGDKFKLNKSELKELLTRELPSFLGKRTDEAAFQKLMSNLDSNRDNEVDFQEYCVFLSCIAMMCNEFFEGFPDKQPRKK
#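 Test system: S100A4 monomer protein. Medium: HEPES buffer with Ca2+, pH 7.2. Reagent: fluorescent myosin IIA peptide, 5 nM. Compound dosing: single-point compound testing. Timing: 5 min between mix addition and reading. Benchmarks: DMSO neutral and TFP positive wells.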
# RAD52 anneal inh: blocks human RAD52 DNA annealing | P43351 | recombinant RAD52 DNA annealing, FRET fluorescence | inhibition, % at 18.7 µM | 360,000 tested, 0.46% active;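 active = every replicate showing at least 50% inhibition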
# Target sequence (P43351 whole entry, looked up): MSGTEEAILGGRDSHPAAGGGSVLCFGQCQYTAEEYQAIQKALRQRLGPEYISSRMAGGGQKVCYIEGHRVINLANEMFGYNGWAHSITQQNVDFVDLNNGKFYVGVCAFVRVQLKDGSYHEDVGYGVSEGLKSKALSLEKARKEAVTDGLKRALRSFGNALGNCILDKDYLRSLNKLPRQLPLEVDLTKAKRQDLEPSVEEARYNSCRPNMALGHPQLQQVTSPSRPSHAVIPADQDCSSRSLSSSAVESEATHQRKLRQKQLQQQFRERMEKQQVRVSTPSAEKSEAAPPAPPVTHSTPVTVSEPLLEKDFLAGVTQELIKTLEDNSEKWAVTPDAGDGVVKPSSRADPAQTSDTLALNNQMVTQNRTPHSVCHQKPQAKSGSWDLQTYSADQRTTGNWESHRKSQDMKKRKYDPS
# MLL AF4-AF9 inh: MLL-AF4/AF9 protein interaction inhibition; AlphaScreen, biotin-AF4 peptide binding to FLAG-AF9; AID 651704; P42568; inhibition, % at 10 µM; 350,000 tested, 0.47% active;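 active = every replicate reaching a set inhibition limit, whatever the replicate mean, cut at about 25% in these data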;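 also: 0% = plate neutral control median and 100% = total signal loss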
# RAD54 inh: inhibitors of human RAD54 branch migration; Q92698; RAD54 Holliday junction branch migration, FAM/BHQ fluorescence; inhibition, % at 10.4 µM; 360,000 tested, 0.14% active; AID 602329;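 active = mean normalized replicate activity at least 40 and at least half of replicates scoring 40 or more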;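 also: 0% = median of neutral control wells and 100% = median of positive control wells; inhibitors cause a drop in the FAM fluorescence signal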
# RAD52 DNA ctr: counter-screen for RAD52 inhibitors: DNA binding compounds; shares compounds with RAD52 anneal inh; Salmon sperm DNA/acridine orange FP displacement; AC50, µM; 1,000 tested, 8% active; AID 652128;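 active = fitted half-maximal concentration for signal loss at or below twice the highest dose tested, in every separate run, actives reach about 64 µM in these data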
# Numbers without * were called inactive; i = inactive; / = no result shown.
SMILES,INS-1E GSIS act,S100A4 inh HTS,RAD52 anneal inh,MLL AF4-AF9 inh,RAD54 inh,RAD52 DNA ctr
CN(C)CCNC(=O)c1cccc2nc3cccc(F)c3nc12,-16.8,8.3,97.4*,-1.7,/,17.9µM*
C[C@H](CO)N1C[C@H](C)[C@@H](CN(C)Cc2ccc(Oc3ccccc3)cc2)Oc2ccc(NC(=O)CCCN(C)C)cc2C1=O,7.6,-4.8,15.6,21.5,8.9,/
NC[C@H](O)c1ccc(O)c(O)c1,-31.7,9.8,69.8*,-1.7,-4.5,i
CCN(CC)CCN(Cc1cc2cc3c(cc2[nH]c1=O)OCCO3)C(=S)NCCCN(C)C,13.3,1.6,54.4*,2.4,0.8,i
CC(=O)OCn1ncc(N2CCOCC2)c(Br)c1=O,-0.7,4.7,94.3*,42.5*,0.5,i
CCCCCCCCCCCCCCCC[N+](C)(C)CCl,/,4.2,87.8*,1.7,/,31.5µM*
CCCCCCCCCC[n+]1cccc2c3ccccc3ccc21,97.0*,1.3,72.1*,12.4,/,i
O=C(c1nc2nc(-c3cccs3)cc(C(F)(F)F)n2n1)N1CCN(Cc2ccccc2)CC1,/,/,/,/,8.0,/
C#CCOCCOCCOCCNc1nc(N2CCN(C(=O)[C@H]([C@@H](C)CC)n3cc(CCCCN)nn3)CC2)nc(N2CCN(C(=O)[C@H](CCCCN)n3cc(CCCC)nn3)CC2)n1,-1.0,-3.5,54.3*,12.9,0.4,i
CCN(CC)CCNc1ccc(CO)c2oc3cc(Cl)ccc3c(=O)c12,/,-1.1,56.6*,9.5,104.8*,i
COC(=O)c1ccc(CNC(=O)Cn2cnc(C(=O)Nc3ccc(C)c(C)c3)n2)cc1,13.4,1.7,7.7,-2.7,3.1,/
Cc1c(C)n(CC(O)CN2CCCCCC2)c2ccccc12 (centres undefined),/,/,/,/,-7.6,/
C[C@H](CO)N1C[C@H](C)[C@@H](CN(C)Cc2ccc(C(=O)O)cc2)Oc2ccc(NC(=O)NC3CCCCC3)cc2C1=O,-0.6,5.2,11.2,-2.3,0.9,/
CCCNC(=O)C[C@H]1C[C@@H]2c3cc(NS(C)(=O)=O)ccc3O[C@@H]2[C@@H](CO)O1,-1.2,-20.2,-2.0,-4.2,-0.2,/
CN1CCN(CCCNC(=O)c2ccc(/C=C3\Sc4ccccc4N(Cc4ccc(F)cc4)C3=O)cc2)CC1,76.1*,2.1,92.0*,21.6,6.9,i
Cc1cccc2sc(N(CCCN(C)C)C(=O)COc3ccc(Cl)cc3)nc12,-26.6,1.9,50.3*,16.2,/,i
O=C1CCCCC1,5.2,3.2,91.0*,/,-3.7,i
Cc1ccc(CN(C(=O)c2cc(=O)c3cc(C)cc(C)c3o2)C2CCS(=O)(=O)C2)cc1 (centres undefined),28.8,-2.4,-7.5,4.2,-2.5,/
N=c1c2c(ncn1CCCO)Oc1c(ccc3ccccc13)C2c1ccccc1 (centres undefined),0.6,2.0,16.0,/,/,/
CCN(Cc1ccccc1)S(=O)(=O)c1ccc(C(=O)N(CCCN(C)C)c2nc3cc(OC)ccc3s2)cc1,-54.7,0.6,58.9*,21.2,/,i
O=c1c2ccccc2nc(/C=C/c2cccnc2)n1CCc1ccccc1,-22.4,17.9,7.1,20.1,-2.0,/
COc1cc(NC(C)CCCNC(C)C)c2ncccc2c1OC (centres undefined),15.1,21.1,-37.4,3.2,-13.4,/
NCCCCCc1cn(CC(=O)NCCCCCCCCCCC(=O)N2CCNCC2)nn1,5.9,-2.0,55.3*,12.9,-1.9,i
Cc1cccc2sc(N(CCN(C)C)C(=O)c3cc(Cl)sc3Cl)nc12,-20.6,/,/,/,-5.9,/
CCN(CC)CCN1CCn2c3c(c4cc(C)ccc42)CCCC31 (centres undefined),0.1,-0.7,62.7*,27.5*,/,i
SMILES,INS-1E GSIS act,S100A4 inh HTS,RAD52 anneal inh,MLL AF4-AF9 inh,RAD54 inh,RAD52 DNA ctr
Cc1ccccc1-c1ccc([C@H]2[C@H]3CN(C(=O)c4ccc(F)cc4)CC(=O)N3[C@H]2CO)cc1,-15.8,5.8,-0.5,-5.3,/,/
O=C(Nc1ccc(CN2CCOCC2)cc1)c1ccc(-c2ccc(Br)cc2)o1,10.6,-0.4,51.0*,15.8,2.0,i
O=C(Nc1ccc(C(F)(F)F)cc1)N1[C@@H]2CNC[C@H]1C2c1ccc(-c2ccccc2)cc1 (some centres undefined),-8.8,14.8,18.6,-5.0,/,/
C#CCOCCOCCOCCNc1nc(N2CCN(C(=O)[C@H]([C@@H](C)CC)n3cc([C@@H](N)CO)nn3)CC2)nc(N2CCN(C(=O)[C@H](CCCCN)n3cc([C@@H](N)C(C)CC)nn3)CC2)n1 (some centres undefined),31.8,0.9,57.4*,16.8,-11.9,i
C[C@H](CO)N1C[C@H](C)[C@@H](CN(C)CC2CCCCC2)Oc2c(NS(C)(=O)=O)cccc2C1=O,0.8,1.1,-11.7,-1.0,5.0,/
COC(=O)C[C@@H]1CC[C@H]2[C@@H](COc3ccc(NS(=O)(=O)c4cccc(F)c4)cc3C(=O)N2C)O1,-2.0,27.1,6.4,-1.2,-9.7,/
CNC[C@@H]1Oc2ccc(NC(=O)c3ccncc3)cc2C(=O)N([C@H](C)CO)C[C@@H]1C,17.0,-5.4,-2.1,-11.6,-3.8,/
CN1CCN(CCCNC(=O)c2ccc(/C=C3/Sc4ccccc4N(Cc4cccc(Cl)c4)C3=O)cc2)CC1,128.5*,-2.6,68.1*,27.4*,9.8,i
CCCN(C)C[C@H]1OCCCC[C@@H](C)Oc2ccc(NS(=O)(=O)c3ccc(C)cc3)cc2C(=O)N([C@@H](C)CO)C[C@H]1C,-3.4,-1.1,32.4,-1.3,12.1,/
COc1cccc(C2=Nn3c(nnc3-c3ccccc3O)SC2)c1,/,/,/,/,11.1,/
CC(=O)c1cccc(Nc2cc(C)nc3c(C)cccc23)c1,/,0.0,50.3*,0.0,/,i
Nc1ccc(N2CCN(CCCCN3C(=O)C4CCCN4C3=O)CC2)cc1 (centres undefined),-18.5,8.4,101.1*,48.7*,/,i
C[C@@H]1CCCCO[C@@H](CN(C)C(=O)Cc2ccccc2)[C@H](C)CN([C@H](C)CO)C(=O)c2cc(NC(=O)C3CCCCC3)ccc2O1,-29.1,/,/,/,-4.8,/
COc1ccc(CNCCC(c2ccc(OC(C)C)cc2)c2ccccc2OC)cc1 (centres undefined),4.7,-8.6,-45.8,13.5,/,/
COc1ccc2sc(N(CCCN(C)C)C(=O)c3ccc(S(=O)(=O)N4CCCc5ccccc54)cc3)nc2c1,21.7,5.9,76.6*,31.5*,2.0,i
